In ChEMBL document CHEMBL4130635, “2,4-Diaminoquinazolines as Dual Toll-like Receptor (TLR) 7/8 Modulators for the Treatment of Hepatitis B Virus” (J Med Chem, 2018):

Assays:
Plasma [1] = experiment: Effect on cytokine profile in C57BL/6J mouse plasma assessed as IL-12p70 levels at 30 mg/kg, po by multiplex assay (reference value: 560 pg/ml); type: functional
In short: (§1)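 Single oral gavage in 20% HP-β-CD to healthy C57BL/6 mice, groups of 15 at 0.3, 1, 3, 10 or 30 mg/kg. Three mice per group sacrificed at 0.5, 1, 2, 4 or 7 h. Plasma and liver cytokines by multiplex, maximum level reported, rounded to nearest multiple of 5.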

Plasma [2] = experiment: Proinflammatory activity in C57BL/6J mouse plasma assessed as IL-1beta levels at 10 mg/kg, po by multiplex assay (reference value: 60 pg/ml); type: functional
Liver [3] = experiment: Proinflammatory activity in C57BL/6J mouse liver assessed as CXCL-1 levels at 0.3 mg/kg, po by multiplex assay (reference value: 25 pg/g); type: functional
Plasma [4] = experiment: Proinflammatory activity in C57BL/6J mouse plasma assessed as IL-6 levels at 3 mg/kg, po by multiplex assay (reference value: 505 pg/ml); type: functional
Liver [5] = experiment: Proinflammatory activity in C57BL/6J mouse liver assessed as IL-6 levels at 1 mg/kg, po by multiplex assay (reference value: 10 pg/g); type: functional
Plasma [6] = experiment: Proinflammatory activity in C57BL/6J mouse plasma assessed as TNFalpha levels at 30 mg/kg, po by multiplex assay (reference value: 70 pg/ml); type: functional
Liver [7] = experiment: Proinflammatory activity in C57BL/6J mouse liver assessed as TNFalpha levels at 0.3 mg/kg, po by multiplex assay (reference value: 15 pg/g); type: functional
Plasma [8] = experiment: Anti-inflammatory activity in C57BL/6J mouse plasma assessed as IL-10 levels at 3 mg/kg, po by multiplex assay (reference value: 120 pg/ml); type: functional; in short: as §1
[9] = AUC (0 to last) in cynomolgus monkey plasma at 30 mg/kg, po by LC-MS analysis; type: ADME, organism-based, Macaca fascicularis; parameters: dose 30 mg/kg, route oral, time 0 - last
In short: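 Healthy cynomolgus monkeys received single oral doses of 1, 3, 9 and 30 mg/kg, with a 2-week wash-out between doses. Systemic compound concentrations were measured by LC–MS at 0.25, 0.5, 1, 2, 4, 8 and 24 h postdose.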

Cynomolgus monkey [10] = experiment: Plasma concentration in cynomolgus monkey at 1 mg/kg, po by LC-MS analysis; type: ADME, organism-based, Macaca fascicularis; conditions: in vivo
Cynomolgus monkey [11] = experiment: Activation of monocytes in cynomolgus monkey plasma assessed as upregulation of MIP1 levels at 9 mg/kg, po after 24 hrs by Luminex assay (reference value: 37 pg/ml); type: functional, Macaca fascicularis
[12] = molecular target: Alpha-1A adrenergic receptor; experiment: Inhibition of alpha-1A adrenergic receptor (unknown origin)

CCC[C@@H](CCO)Nc1nc(N)nc2c(F)cccc12
Activity (Plasma [1]): 820 pg/mL
Activity (Plasma [2]): 55 pg/mL
Activity (Liver [3]): 7790 pg/g
Activity (Plasma [4]): 4970 pg/mL
Activity (Liver [5]): 905 pg/g
Activity (Plasma [6]): >10000 pg/mL
Activity (Liver [7]): 1945 pg/g
Activity (Plasma [8]): 1115 pg/mL
AUC(0-t) [9]: 5200 ng·h/mL
Cp (Cynomolgus monkey [10]): 5.9 ng/mL
Activity (Cynomolgus monkey [11]): 310 pg/mL
IC50 [12]: > 10 µM
